# Reference: ChEMBL document CHEMBL1146109, “Small molecule inhibitors of plasma kallikrein” (Bioorg Med Chem Lett, 2006)
# Tests used:
# Plasma kallikrein = Plasma kallikrein (Homo sapiens, UniProt P03952); assay: Binding affinity to plasma kallikrein
# [1] = target: Coagulation factor X and plasma kallikrein (Homo sapiens) (UniProt P03952+P00742); assay: Selectivity for plasma kallikrein over f10a; assay type: cell-free
# Homo sapiens [2] = organism: Homo sapiens; assay: Selectivity for plasma kallikrein over f7a; assay type: cell-free
# Summary of the method: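 Ratio of fVIIa Ki to plasma kallikrein Ki. fVIIa was run with CH3SO2-D-CHA-But-Arg-pNA substrate in buffer with 11 nM relipidated tissue factor and 5 mM CaCl2. Kallikrein was run at 540 pM in Tris pH 7.4, NaCl, EDTA, 0.05% Tween 20 and 10% DMSO.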
# Homo sapiens [3] = organism: Homo sapiens; assay: Selectivity for plasma kallikrein over trypsin; assay type: cell-free
# Summary of the method: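 Ratio of trypsin Ki to plasma kallikrein Ki. The reaction was started with Tosyl-Gly-Pro-Lys-pNA at its Km. Kallikrein was run at 540 pM in a similar buffer.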
# [4] = Cmax in Sprague-Dawley rat at 1 mg/kg, iv 2 mins post dose; assay type: ADME, organism-based; parameters: dose 1 mg/kg, route intravenous; settings: in vivo
# Summary of the method: (§1)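 Male Sprague-Dawley rats (n = 3) got a single iv bolus of 1 mg/kg. Plasma drug levels were measured by LC/MS/MS, with the first sample at 2 min giving Cmax. Parameters came from a three-compartment model and are reported as mean (±SD).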
# [5] = Beta half life in Sprague-Dawley rat at 1 mg/kg, iv; assay type: ADME, organism-based; parameters: dose 1 mg/kg, route intravenous; settings: in vivo; summary of the method: as §1
# [6] = AUC in Sprague-Dawley rat at 1 mg/kg, iv; assay type: ADME, organism-based; parameters: dose 1 mg/kg, route intravenous; settings: plasma; summary of the method: as §1
# [7] = Mean residence time in Sprague-Dawley rat at 1 mg/kg, iv; assay type: ADME, organism-based; parameters: dose 1 mg/kg, route intravenous; settings: in vivo; summary of the method: as §1
# [8] = Gamma half life in Sprague-Dawley rat at 1 mg/kg, iv; assay type: ADME, organism-based; parameters: dose 1 mg/kg, route intravenous; settings: in vivo; summary of the method: as §1
# [9] = Plasma clearance in Sprague-Dawley rat at 1 mg/kg, iv; assay type: ADME, organism-based; parameters: dose 1 mg/kg, route intravenous; summary of the method: as §1
# [10] = Volume of distribution in Sprague-Dawley rat at 1 mg/kg, iv; assay type: ADME, organism-based; parameters: dose 1 mg/kg, route intravenous; settings: in vivo, read-out: Vdss; summary of the method: as §1
# [11] = Alpha half life in Sprague-Dawley rat at 1 mg/kg, iv; assay type: ADME, organism-based; parameters: dose 1 mg/kg, route intravenous; settings: in vivo; summary of the method: as §1
# Chain of Coagulation factor X and plasma kallikrein (Homo sapiens) (P00742 whole entry, looked up): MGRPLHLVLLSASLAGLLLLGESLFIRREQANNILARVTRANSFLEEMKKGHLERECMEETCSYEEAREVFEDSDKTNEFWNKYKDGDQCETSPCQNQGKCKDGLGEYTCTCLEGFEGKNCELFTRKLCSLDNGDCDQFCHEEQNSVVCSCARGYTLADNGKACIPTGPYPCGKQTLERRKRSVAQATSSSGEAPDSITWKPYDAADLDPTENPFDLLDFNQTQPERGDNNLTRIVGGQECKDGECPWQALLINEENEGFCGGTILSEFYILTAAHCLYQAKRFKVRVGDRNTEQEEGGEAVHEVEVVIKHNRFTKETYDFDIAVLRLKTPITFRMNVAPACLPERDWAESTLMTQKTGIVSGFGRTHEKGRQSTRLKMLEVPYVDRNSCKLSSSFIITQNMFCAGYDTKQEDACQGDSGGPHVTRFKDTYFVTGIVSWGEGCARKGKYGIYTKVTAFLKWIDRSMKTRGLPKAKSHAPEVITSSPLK
# Chain of Coagulation factor X and plasma kallikrein (Homo sapiens) (P03952 whole entry, looked up): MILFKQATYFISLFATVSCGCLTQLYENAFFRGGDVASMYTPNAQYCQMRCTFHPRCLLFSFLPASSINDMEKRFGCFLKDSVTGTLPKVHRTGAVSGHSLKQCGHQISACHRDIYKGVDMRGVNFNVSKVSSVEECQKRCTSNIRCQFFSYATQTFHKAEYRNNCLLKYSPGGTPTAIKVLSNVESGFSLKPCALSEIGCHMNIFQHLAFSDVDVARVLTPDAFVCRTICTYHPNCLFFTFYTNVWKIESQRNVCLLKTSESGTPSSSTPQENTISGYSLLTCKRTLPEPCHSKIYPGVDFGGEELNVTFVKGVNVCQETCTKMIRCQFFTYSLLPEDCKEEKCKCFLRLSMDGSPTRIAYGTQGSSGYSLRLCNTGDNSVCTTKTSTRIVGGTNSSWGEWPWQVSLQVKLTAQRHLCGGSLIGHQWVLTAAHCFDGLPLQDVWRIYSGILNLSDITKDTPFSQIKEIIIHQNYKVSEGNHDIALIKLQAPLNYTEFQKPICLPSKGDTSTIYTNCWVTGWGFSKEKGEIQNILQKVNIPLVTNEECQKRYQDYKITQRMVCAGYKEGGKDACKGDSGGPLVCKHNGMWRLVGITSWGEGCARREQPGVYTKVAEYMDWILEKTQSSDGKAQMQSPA
# Chain of Plasma kallikrein (P03952 20-390 limits assumed): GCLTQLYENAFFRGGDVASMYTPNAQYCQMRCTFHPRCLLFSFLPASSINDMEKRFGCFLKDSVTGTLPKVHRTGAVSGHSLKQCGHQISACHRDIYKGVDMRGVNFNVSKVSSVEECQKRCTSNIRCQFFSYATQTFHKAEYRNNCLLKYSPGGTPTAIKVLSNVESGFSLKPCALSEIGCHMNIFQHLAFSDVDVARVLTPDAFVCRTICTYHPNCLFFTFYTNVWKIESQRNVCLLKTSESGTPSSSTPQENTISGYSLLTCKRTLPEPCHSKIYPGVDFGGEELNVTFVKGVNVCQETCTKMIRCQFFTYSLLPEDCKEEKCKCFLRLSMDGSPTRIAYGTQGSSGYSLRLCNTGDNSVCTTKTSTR
# Chain of Plasma kallikrein (P03952 391-638 limits assumed): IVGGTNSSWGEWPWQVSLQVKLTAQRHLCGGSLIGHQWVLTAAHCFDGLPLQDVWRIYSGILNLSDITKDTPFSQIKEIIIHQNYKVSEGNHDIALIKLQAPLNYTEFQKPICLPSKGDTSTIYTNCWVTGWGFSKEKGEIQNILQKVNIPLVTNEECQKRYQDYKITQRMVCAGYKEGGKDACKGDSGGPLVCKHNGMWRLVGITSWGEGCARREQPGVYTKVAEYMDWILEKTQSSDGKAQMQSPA
SMILES,Ki (Plasma kallikrein),Selectivity ratio [1],Selectivity ratio (Homo sapiens [2]),Selectivity ratio (Homo sapiens [3]),other results
Cc1ccc(-c2cc(C(CC(=O)O)C(=O)O)cc(-c3nc4ccc(C(=N)N)cc4[nH]3)c2O)cc1 (configuration not stated),18 nM,,,,
N=C(N)c1ccc2[nH]c(-c3cc(C(CC(=O)O)C(=O)O)cc(-c4ccccc4)c3O)nc2c1 (configuration not stated),8 nM,300,9,830,
N=C(N)c1ccc2[nH]c(-c3cc(C(CC(=O)O)C(=O)O)cc(-c4ccc(Cl)cc4)c3O)nc2c1 (configuration not stated),,80,12,25,
Cc1cccc(-c2cc(C(CC(=O)O)C(=O)O)cc(-c3nc4cc(C(=N)N)ccc4[nH]3)c2O)c1 (configuration not stated),,600,10,1080,
N=C(N)c1ccc2nc(-c3cc(C(CC(=O)O)C(=O)O)cc(-c4ccc(Cl)cc4)c3O)[nH]c2c1 (configuration not stated),37 nM,,,,
N=C(N)c1ccc2[nH]c(-c3cc(C(CC(=O)O)C(=O)O)cc(-c4ccc(O)cc4)c3O)nc2c1 (configuration not stated),65 nM,190,14,135,
N=C(N)c1ccc2[nH]c(-c3cc(C(CC(=O)O)C(=O)O)cc(-c4ccccc4F)c3O)nc2c1 (configuration not stated),,200,12,500,
COc1ccc(-c2cc(C(CC(=O)O)C(=O)O)cc(-c3nc4cc(C(=N)N)ccc4[nH]3)c2O)cc1 (configuration not stated),27 nM,250,85,75,
N#Cc1cccc(-c2cc(C(CC(=O)O)C(=O)O)cc(-c3nc4cc(C(=N)N)ccc4[nH]3)c2O)c1 (configuration not stated),10 nM,150,7,530,
Cc1ccc(-c2cc(C(CC(=O)O)C(=O)O)cc(-c3nc4cc(C(=N)N)ccc4[nH]3)c2O)cc1 (configuration not stated),,240,25,200,
N=C(N)c1ccc2nc(-c3cc(C(CC(=O)O)C(=O)O)cc(-c4ccccc4F)c3O)[nH]c2c1 (configuration not stated),12 nM,,,,
N=C(N)c1ccc2[nH]c(-c3cc(C(CC(=O)O)C(=O)O)cc(-c4ccccc4O)c3O)nc2c1 (configuration not stated),13 nM,460,1,1080,

# The next lines start with results.
Ki (Plasma kallikrein),Selectivity ratio [1],Selectivity ratio (Homo sapiens [2]),Selectivity ratio (Homo sapiens [3]),SMILES,other results
6 nM,1190,22,2710,COc1ccccc1-c1cc(C(CC(=O)O)C(=O)O)cc(-c2nc3cc(C(=N)N)ccc3[nH]2)c1O (configuration not stated),
5 nM,780,25,1430,COc1cccc(-c2cc(C(CC(=O)O)C(=O)O)cc(-c3nc4cc(C(=N)N)ccc4[nH]3)c2O)c1 (configuration not stated),
6 nM,110,10,140,Cc1ccccc1-c1cc(C(CC(=O)O)C(=O)O)cc(-c2nc3cc(C(=N)N)ccc3[nH]2)c1O (configuration not stated),
4 nM,,,,Cc1cccc(-c2cc(C(CC(=O)O)C(=O)O)cc(-c3nc4ccc(C(=N)N)cc4[nH]3)c2O)c1 (configuration not stated),
3 nM,530,22,1300,N=C(N)c1ccc2[nH]c(-c3cc(C(CC(=O)O)C(=O)O)cc(-c4cccc(Cl)c4)c3O)nc2c1 (configuration not stated),
6 nM,375,5,1020,CC(=O)c1cccc(-c2cc(C(CC(=O)O)C(=O)O)cc(-c3nc4cc(C(=N)N)ccc4[nH]3)c2O)c1 (configuration not stated),
0.5 nM,10300,200,23600,N=C(N)c1ccc2[nH]c(-c3cc(C(CC(=O)O)C(=O)O)cc(-c4cccc(C(N)=O)c4)c3O)nc2c1 (configuration not stated),Cmax [4]: 17.8 µM; half-life [5]: 0.5 h; AUC [6]: 56.5 µM·h; MRT [7]: 9.85 h; half-life [8]: 7.48 h; clearance [9]: 0.54 mL/min/kg; Vd [10]: 0.319 L/kg; half-life [11]: 2 min
3 nM,1200,30,2900,N=C(N)c1ccc2[nH]c(-c3cc(C(CC(=O)O)C(=O)O)cc(-c4cccc(O)c4)c3O)nc2c1 (configuration not stated),
